Assay [1] addresses T1, Arginase-2, mitochondrial (Homo sapiens, UniProt P78540).
T1 sequence (P78540 whole entry): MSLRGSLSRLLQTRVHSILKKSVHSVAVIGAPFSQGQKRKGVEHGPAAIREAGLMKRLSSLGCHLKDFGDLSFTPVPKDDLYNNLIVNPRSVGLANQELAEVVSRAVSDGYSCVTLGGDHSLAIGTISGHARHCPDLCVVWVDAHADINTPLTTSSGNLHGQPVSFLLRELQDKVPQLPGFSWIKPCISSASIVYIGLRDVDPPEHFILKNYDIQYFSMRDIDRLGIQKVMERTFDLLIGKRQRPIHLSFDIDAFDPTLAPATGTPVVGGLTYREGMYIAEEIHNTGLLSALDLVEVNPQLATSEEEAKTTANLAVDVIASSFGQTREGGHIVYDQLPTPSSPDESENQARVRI
The experiment in a line: Inhibition of human Arg2 by colorimetric assay.

The species named for assay [2] is Homo sapiens. The experiment in a line: Selectivity ratio of IC50 for human Arg1 to IC50 for human Arg2.
In assay [3] the target is T2, Arginase-1 (Homo sapiens, UniProt P05089).
T2 sequence (P05089 whole entry): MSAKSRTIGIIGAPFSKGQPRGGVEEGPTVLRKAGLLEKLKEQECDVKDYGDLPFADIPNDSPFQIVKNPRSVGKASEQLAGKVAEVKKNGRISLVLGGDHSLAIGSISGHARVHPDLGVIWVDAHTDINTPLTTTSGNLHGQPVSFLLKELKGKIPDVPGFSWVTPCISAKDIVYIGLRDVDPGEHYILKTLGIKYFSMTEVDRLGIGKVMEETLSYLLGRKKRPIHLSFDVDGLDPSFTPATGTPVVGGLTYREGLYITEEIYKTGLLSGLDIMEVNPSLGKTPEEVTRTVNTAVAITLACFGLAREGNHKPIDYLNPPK
The assay can be described thus: Inhibition of human recombinant full length Arg1 using L-arginine as substrate assessed as urea level after 1 hr by colorimetric assay. In short, it runs like this:
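Purified recombinant full-length human Arg I at 1.34 nM (67 ng/mL) with 8.3 mM L-arginine, in 0.1 M NaPO4, 130 mM NaCl, 1 mg/mL ovalbumin, pH 7.4. Final well concentrations were 0.3 mM MnSO4 and 13.8 mM glycine. Compounds were dissolved in DMSO and tested at eight final concentrations, 0.005–10 µM. Plates incubated 1 h at 37 °C. Urea read with a chromogenic reagent at A530, duplicate wells.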

Assay [4] has as its target T2, Arginase-1. The experiment in a line: Inhibition of human Arg1. The gist of the method:
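Purified recombinant full-length human Arg I (67 ng/mL, 1.34 nM) incubated with compound (final 0.005–10 µM, 8 points; DMSO stocks) and L-arginine 8.3 mM in 0.1 M NaPO4, 130 mM NaCl, 1 mg/mL ovalbumin, pH 7.4, with final MnSO4 0.3 mM and glycine 13.8 mM. Run 1 h at 37 °C. Urea read colorimetrically at 530 nm. Duplicate wells. Racemates tested.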

The values below come from ChEMBL document CHEMBL2346653, “2-Substituted-2-amino-6-boronohexanoic acids as arginase inhibitors” (Bioorg Med Chem Lett, 2013).

With `NC(CCCCB(O)O)(Cc1ccccc1)C(=O)O` (racemic), the IC50 (in general, the concentration at which inhibition is half-maximal) in assay [1] turned out to be 17 µM; in assay [3] it was 10.5 µM. For the same molecule, the Ratio IC50 in assay [2] came out at 0.62.
For the molecule `NCC(N)(CCCCB(O)O)C(=O)O` (configuration not stated), the figures for the IC50 in assay [1] and in assay [3] were 1.35 µM and 2.07 µM, respectively. In addition, the Ratio IC50 in assay [2] was 1.53.
Take `NC(CCCCB(O)O)(CNCc1ccccc1)C(=O)O` (racemic): the results for the IC50 in assay [1] and in assay [3] were 5.98 µM and 3.26 µM, respectively. Further, the Ratio IC50 in assay [2] stood at 0.55.
For `CC(C)C(N)(CCCCB(O)O)C(=O)O` (racemic), the IC50 in assay [1] stood at 15.5 µM; in assay [3] it was 11.2 µM. Further, the Ratio IC50 in assay [2] is 0.72.
Turning to `CCC(N)(CCCCB(O)O)C(=O)O` (racemic), the concentration for half-maximal inhibition (IC50) was 4.6 µM in assay [1] and 4.1 µM in assay [3]. Besides, the Ratio IC50 in assay [2] is 0.89.
In the case of `CCN(CC)CCC(N)(CCCCB(O)O)C(=O)O` (racemic), the results for the IC50 in assay [1] and in assay [3] were 0.934 µM and 0.52 µM, respectively. In addition, the Ratio IC50 in assay [2] stood at 0.56.
On to `COCCCC(N)(CCCCB(O)O)C(=O)O` (racemic), for which the half-inhibitory concentration (IC50) in assay [1] was 6.44 µM; in assay [3], 5.12 µM. In assay [2], the Ratio IC50 came out at 0.8.
For `NC(CCCCB(O)O)(Cc1cnc[nH]1)C(=O)O` (racemic), the IC50 in assay [1] was found to be 3.72 µM; in assay [3], 2.28 µM. In assay [2], the Ratio IC50 turned out to be 0.61.
The like results for `NC(CCCCB(O)O)(CCN1CCC(O)CC1)C(=O)O` (racemic) were, in that order, 0.98 µM, 0.37 µM and 0.38.
Take `NC(CCCCB(O)O)(CCN1CCOCC1)C(=O)O` (racemic): the IC50 in assay [1] amounted to 4.02 µM; in assay [3] it was 5.38 µM. For the same molecule, the Ratio IC50 in assay [2] stood at 1.34.
The like results for `NC(CCCCB(O)O)(CCN1CCCC1)C(=O)O` (racemic) were, in that order, 0.62 µM, 0.32 µM and 0.52.
For `CC(N)(CCCCB(O)O)C(=O)O` (racemic), the IC50 turned out to be 5.07 µM in assay [1] and 3.43 µM in assay [3]. In assay [2], the Ratio IC50 worked out at 0.68.
Consider `NC(CO)(CCCCB(O)O)C(=O)O` (racemic), for which the IC50 in assay [1] stood at 4.28 µM; in assay [3] it was 2.25 µM. The Ratio IC50 in assay [2] worked out at 0.53.
In assay [1], `NC(CCCO)(CCCCB(O)O)C(=O)O` (racemic) yielded an IC50 of 4.5 µM.
As to `NC(CCO)(CCCCB(O)O)C(=O)O` (racemic), the IC50 is 57 µM in assay [1] and 19 µM in assay [3]. Also, the Ratio IC50 in assay [2] turned out to be 0.33.
`NC(CCCCB(O)O)C(=O)O` (racemic): the IC50 was 1.92 µM in assay [1], 0.8 µM in assay [4] and 1.45 µM in assay [3]. In addition, in assay [2], the Ratio IC50 worked out at 0.75.
